# Screening data (PubChem BioAssay)
# This is a sample that favours compounds with a hit; in the whole collection about 2% have one here.
# Arr AP2 block: inhibitors of beta-arrestin/AP2 binding, primary screen, biochemical, GPCR trafficking, flow cytometry. beta-arrestin 1 C-terminal peptide binding to AP2 beta2-adaptin appendage (human). FITC-arrestin peptide / GST-AP2 beads; AP2 beta2 appendage carries R879A mutation. inhibition, % at 10 µM. 340,000 tested, 0.31% active;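 active means inhibition above a set limit, near 3 SD of compounds lacking own fluorescence, cut at about 54% in these data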;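 further: plate controls were DMSO wells for no effect and 5 µM unlabelled arrestin peptide for full effect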
#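 System: GST-AP2 R879A glutathione beads | Also added: FITC-arrestin peptide, 50 nM | Times: 12 min plus 1 h, RT | Signal: Bead flow cytometry, FITC channel | Buffer or medium: PBS with 0.05% Tween 20 and 0.1% BSA | Read-out basis: Percent drop in bead-associated FITC signal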
# GRK2 inh: compounds blocking aptamer binding on GRK2 – biochemical, human GRK2, bead flow cytometry, HTS, primary screen | Beta-adrenergic receptor kinase 1 (Homo sapiens), P25098 | inhibition of aptamer binding, % at 10 µM | AID 488847, 2010 | FAM-aptamer displacement from GRK2 | 330,000 tested, 0.59% active;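 active means inhibition of aptamer binding above 40%, roughly 3 SD of noise, on plates passing a quality check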;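 further: median bead fluorescence of bound FAM aptamer so fluorescent compounds give negative values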
# Target sequence (P25098 whole entry, looked up): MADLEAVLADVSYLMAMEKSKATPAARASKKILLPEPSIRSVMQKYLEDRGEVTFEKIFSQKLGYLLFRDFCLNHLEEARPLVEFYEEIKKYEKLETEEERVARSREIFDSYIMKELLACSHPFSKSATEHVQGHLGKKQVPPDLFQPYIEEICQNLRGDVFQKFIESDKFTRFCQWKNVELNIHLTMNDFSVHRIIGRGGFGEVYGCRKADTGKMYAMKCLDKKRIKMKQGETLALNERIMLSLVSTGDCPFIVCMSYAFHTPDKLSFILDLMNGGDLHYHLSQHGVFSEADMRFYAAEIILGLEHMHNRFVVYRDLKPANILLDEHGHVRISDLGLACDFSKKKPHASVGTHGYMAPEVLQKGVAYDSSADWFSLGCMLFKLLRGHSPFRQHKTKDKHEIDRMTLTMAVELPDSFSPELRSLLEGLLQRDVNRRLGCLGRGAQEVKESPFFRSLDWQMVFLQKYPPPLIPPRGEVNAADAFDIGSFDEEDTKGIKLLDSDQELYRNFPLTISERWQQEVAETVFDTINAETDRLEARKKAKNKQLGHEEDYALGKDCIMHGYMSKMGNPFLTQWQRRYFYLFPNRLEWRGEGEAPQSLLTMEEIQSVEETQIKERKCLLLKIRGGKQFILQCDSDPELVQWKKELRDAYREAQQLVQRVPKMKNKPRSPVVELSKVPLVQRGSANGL
# Lipid droplet: inhibitors of hepatocyte lipid droplet formation, primary screen, imaging, high-throughput imaging, BODIPY stain; AML12 mouse hepatocytes, oleate lipid droplets; inhibition, % at 6.5 µM; 240,000 tested, 0.4% active; AID 1656, 2009;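 active means lipid droplet intensity inhibited by at least 50%, with more than 500 cells counted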
#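 Test system: AML12 hepatocytes (mouse); reagent: oleate loading, 100 µM; dosing: one dose, 6.5 µM compound; incubation: overnight exposure; signal: fluorescence imaging, 20x objective, two fields per well; read-out basis: % inhibition of corrected integrated BODIPY droplet signal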
# TAG inh: inhibitors of triacylglycerol accumulation, primary screen, cell-based, uHTS, fluorescence, H9c2; H9c2 cells, Nile Red lipid (TAG) fluorescence; cells loaded with 200 µM oleic acid; inhibition, % at 12.5 µM; 230,000 tested, 0.66% active; AID 651582, 2012;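 active means pattern-corrected inhibition of lipid staining of at least 50% with the nuclear-stain viability signal not falling by more than 50%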;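 further: 0% = DMSO wells and 100% = triacsin C control wells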
# Beta2AR agonist: beta2AR agonists driving receptor internalization, primary screen, cell-based, FAP fluorogen, flow cytometry | Am2.2-beta2AR cells | response, % (concentration not given with the values) | AID 504454, 2011 | 340,000 tested, 0.43% active | Beta-2 adrenergic receptor (Homo sapiens), P07550;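 active means response above a set limit, near 3 SD of response in nonfluorescent compounds, cut at about 42% in these data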
# NTR1 ag: agonists of human NTR1, primary screen, imaging, U2OS cells, beta-arrestin-GFP, high content. Neurotensin receptor type 1 (Homo sapiens), P30989. NTR1-U2OS beta-arrestin-GFP spot imaging, agonist mode. activation, % at 20 µM. 330,000 tested, 0.17% active. AID 493036, 2011;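 active means activation at or above 40% of the spot to cytoplasm intensity ratio, with at least 20 cells analyzed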;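 further: 0% = DMSO without peptide and 100% = 100 nM NTR1 peptide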
# Lipid drop inh: hepatocyte lipid droplet accumulation inhibitors, confirmation, imaging, AML12 mouse hepatocytes, single concentration, high-content. BODIPY lipid droplet imaging; droplets induced with 100 µM oleic acid. AID 463183, 2010. 870 tested, 65% active. inhibition, % at 5.2 µM. shares compounds with Lipid droplet;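 active means inhibition of lipid droplet metric at least 50%, with more than 300 cells in each of four replicates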;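 further: plate controls were DMSO with oleic acid for no effect and 5 µM Triacsin-C for full effect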
# AML12 cytotox: AML12 hepatocyte cytotoxicity, counter-screen for hepatic lipid droplet formation project, imaging, DAPI nuclear morphology imaging; shares compounds with Lipid droplet; AML12 mouse hepatocytes; active compounds read high; cells fed 100 µM oleate overnight; z-score at 5 µM; 870 tested, 3% active; in the data active means z-score above about 6.3;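 further: compound exposure lasted overnight at 37 °C before fixation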
# AML12 tox conf: AML12 hepatocyte cytotoxicity, confirmation, cytotoxicity control for hepatic lipid droplet formation project, cell-based, single concentration; shares compounds with Lipid droplet; AML12 mouse hepatocyte viability, ATP luminescence; cells loaded with 100 µM oleic acid; cytotoxicity, % at 50 µM; 530 tested, under 10 active; AID 463219, 2010;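 active means cytotoxicity above 50% in each of four replicates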;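 further: compound exposure lasted overnight at 37 °C before the ATP read; 0% = DMSO-treated cells and 100% = wells with no cells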
# GRK2 inh confirm: GRK2 aptamer-displacing inhibitors, retest, confirmation, biochemical, cherry pick 1, bead flow cytometry | shares compounds with GRK2 inh | bead-bound GRK2, FAM-aptamer displacement | aptamer displacement, % at 10 µM | 2,000 tested, 4% active;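 active means aptamer displacement above 40%, near three times the noise of non-fluorescent compounds, on plates passing quality checks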;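 further: negative values mostly reflect intrinsic compound fluorescence rather than true enhancement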
# FAM quench CP1: quenches fluorescent RNA aptamer, GRK2 hit artifact; shares compounds with GRK2 inh; Carboxyfluorescein RNA aptamer on beads, flow cytometry quenching; active compounds read low; fluorescence response (% of DMSO), % at 10 µM; 2,000 tested, under 10 active;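 active means compounds that quench the bead-bound fluorescent RNA probe, cutting fluorescence to under half of the solvent control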;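 further: counterscreen run without GRK2 so only probe quenching by compound is measured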
# GRK2 confirm 2: GRK2 aptamer-displacing inhibitors, hit retest, confirmation, biochemical, cherry pick 2, bead flow cytometry; inhibition of aptamer binding, % at 10 µM; bead-bound GRK2, FAM-aptamer displacement; shares compounds with GRK2 inh; 360 tested, under 10 active; AID 504782, 2011;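 active means inhibition of aptamer binding above 40%, about triple the noise seen with nonglowing compounds, on plates passing quality control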;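 further: negative values mostly come from compounds that fluoresce themselves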
# FAM quench CP2: counter-screen for GRK2 binding hits: quenchers of fluorescent RNA aptamer; shares compounds with GRK2 inh; carboxyfluorescein RNA aptamer beads, flow cytometry quenching; active compounds read low; fluorescence response vs DMSO, % at 10 µM; 360 tested, under 10 active; AID 588494;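 active means response vs DMSO under 50%, meaning signal dropped by over half, treated as fluorescence quencher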;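 further: labelled aptamer on streptavidin beads without GRK2 as a quench counter-screen; 100% = bead fluorescence of DMSO wells and lower means quenching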
# Beta2AR ag CP1: beta2AR agonists via receptor internalization, confirmation, cell-based, FAP fluorogen, flow cytometry, single point, cherry pick 1. shares compounds with Beta2AR agonist. Am2.2-beta2AR cells, FAP surface receptor; active compounds read low. percent response (surface receptor), % at 10 µM. 1,100 tested, 25% active. AID 540358, 2011;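 active means surface receptor percent response at or below 58%, roughly 3 SD from nonfluorescent compounds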
# B2AR FAP counter: counter-screen for beta-2AR agonists: fluorescence in Am2.2 cells. shares compounds with Beta2AR agonist. FAP fluorogen flow cytometry, fluorescence counterscreen; active compounds read low. calls only at 10 µM. 1,100 tested, under 10 active;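 active means percent response below a set limit in fluorescence channel 1 and below 50% in channel 8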
# H9c2 TAG conf: triacylglycerol accumulation inhibitors, retest, confirmation, cell-based, single concentration, Nile Red fluorescence, H9c2; 990 tested, 71% active; inhibition, % at 12.5 µM; H9c2 lipid accumulation; cells loaded with 200 µM oleic acid; shares compounds with TAG inh;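 active means mean inhibition across replicates of 40% or more; inactive means mean inhibition below 40%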;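 further: plate controls were DMSO only wells for no effect and Triacsin C treated wells for full effect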
# Starred values were filed as active, the others as inactive; i = inactive; · = no result shown.
SMILES,Arr AP2 block,GRK2 inh,Lipid droplet,TAG inh,Beta2AR agonist,NTR1 ag,Lipid drop inh,AML12 cytotox,AML12 tox conf,others
Cc1ccc(CNC(=O)CCCc2c[nH]c3ccccc23)cc1,28,2,71*,·,52*,0,74*,0.041,8,Beta2AR ag CP1=104;B2AR FAP counter=i
OCC1CCCN(c2nc(CN3CCCCC3)nc3scc(-c4ccccc4)c23)C1 (configuration not stated),-2,0,-2,6,-3,2,·,·,·,GRK2 inh confirm=0;FAM quench CP1=101
CSc1c(CC(=O)Nc2ccccc2C(F)(F)F)n(Cc2ccccc2)c2ccccc12,0,100*,69*,·,4,3,104*,0.47,·,GRK2 confirm 2=-3;FAM quench CP2=101
CC(=O)c1cc2c(cc1NC(=O)C1CN(C(C)=O)c3ccccc3O1)OCO2 (configuration not stated),0,26,·,2,0,1,·,·,·,GRK2 inh confirm=0;FAM quench CP1=104
Cc1cccc(NC(=O)N2CCC(C(=O)c3ccc(F)cc3)CC2)c1,25,0,84*,·,75*,0,98*,-0.69,13,Beta2AR ag CP1=105;B2AR FAP counter=i
CCCOC(=O)c1ccc(NC(=O)CCOc2ccccc2)cc1,-2,3,52*,65*,-10,0,104*,-0.16,14,H9c2 TAG conf=61*
CC(/C=C/c1ccco1)=N/NC(=O)CNc1ccccc1C,15,0,11,1,3,-1,·,·,·,
O=[N+]([O-])c1ccc(-c2cn3nc(-c4ccccc4)c(-c4ccccc4)nc3n2)cc1,39,42*,11,87*,4,1,·,·,·,GRK2 inh confirm=28;FAM quench CP1=107;H9c2 TAG conf=9
O=c1[nH]c2ccccc2cc1CN(Cc1ccco1)S(=O)(=O)c1ccc(F)cc1,28,4,-5,·,-13,1,·,·,·,Beta2AR ag CP1=142;B2AR FAP counter=i
CCC(C)(C)NC(=O)C(Sc1ccccc1)c1ccccc1 (configuration not stated),5,0,4,18,2,1,·,·,·,
O=[N+]([O-])c1ccccc1/C=C/C=N/Nc1ccc(S(=O)(=O)Nc2ccc(Cl)cc2)cc1[N+](=O)[O-],8,0,60*,58*,0,3,69,-0.46,10,H9c2 TAG conf=52*
c1ccc(-c2csc(NNC3=NCCCCC3)n2)cc1,-10,2,63*,85*,14,2,115*,-0.27,31,H9c2 TAG conf=108*
COc1ccccc1C(=O)NCC(=O)N/N=C(\C)Cc1ccccc1,8,0,-1,·,-12,0,·,·,·,
CN(C(=O)Nc1cnccc1C(F)(F)F)C1CCCCC1,0,2,17,1,-6,1,·,·,·,
CCCc1cc(N2CCCC2)n2nc(C)c(-c3ccccc3)c2n1,-8,2,60*,66*,2,7,99*,0.31,-12,H9c2 TAG conf=41*
O=C(Cc1ccc(Br)cc1)N1CCN(C(=O)c2ccccc2)CC1,-8,2,·,-3,7,0,·,·,·,
CCCSc1nc2c3c(sc2c(=O)[nH]1)CC(C)(CC)OC3 (configuration not stated),10,0,10,1,2,6,·,·,·,
Cn1nnnc1SCC1=C(C(=O)O)N2C(=O)C(NC(=O)C3CC3c3ccccc3)C2SC1 (configuration not stated),-5,17,-24,8,0,-1,·,·,·,
CCC(=O)N1CCc2cc(S(=O)(=O)CCC(=O)Nc3ccc(CC)cc3)ccc21,6,1,0,-38,-14,-2,·,·,·,GRK2 confirm 2=12;FAM quench CP2=99
CC(C)(C)c1ccc(C(=O)NC(=S)NCc2cccnc2)cc1,-10,0,-10,·,7,1,·,·,·,
CCCCCCCCn1c(N2CCN(c3cccc(Cl)c3)CC2)nc2c1c(=O)[nH]c(=O)n2C,-2,35,83*,65*,-4,18,98*,-1.1,16,H9c2 TAG conf=66*
CCCCc1ccc(N=N/C(C(=O)Nc2cc(OC)c(NC(C)=O)cc2OC)=C(/C)O)cc1,-11,1,96*,55*,1,1,0,-0.68,·,H9c2 TAG conf=68*
O=C(CSc1nc2ccccc2s1)N1N=C(c2cccs2)CC1c1ccc(F)cc1 (configuration not stated),15,0,-10,·,-10,0,·,·,·,
